What was measured:
MT4 [1] = test: In vitro inhibitory activity for cytopathicities induced by HIV-1III B against MT-4 cells.; type: functional, cell-based; conditions: Homo sapiens
Outline: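 Exponentially growing MT-4 cells were pelleted (140g, 5 min), infected in a small volume of RPMI-1640 with 100 TCID50 HIV-1 IIIB for 1 h, washed, and plated at 2.5 × 10⁴ cells/well with serial oligonucleotide dilutions. Viability was read by MTT at day 6. IC50 was taken from dose-response curves, as the mean of duplicate or quadruplicate ± SD.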

MT4 [2] = test: Cytotoxicity was measured against MT-4 cells using MTT assay.; type: functional; conditions: Homo sapiens

| SMILES | IC50 (MT4 [1]) | CC50 (MT4 [2]) |
| --- | --- | --- |
| Cc1cn([C@H]2C[C@H](OP(=O)(O)OC[C@H]3O[C@@H](n4cnc5c(=O)[nH]c(N)nc54)C[C@@H]3OP(=O)(O)OC[C@H]3O[C@@H](n4cnc5c(=O)[nH]c(N)nc54)C[C@@H]3OP(=O)(O)OC[C@H]3O[C@@H](n4cnc5c(=O)[nH]c(N)nc54)C[C@@H]3OP(=O)(O)OC[C@H]3O[C@@H](n4cnc5c(N)ncnc54)C[C@@H]3OP(=O)(O)OC[C@H]3O[C@@H](n4cnc5c(=O)[nH]c(N)nc54)C[C@@H]3O)[C@@H](COC(c3ccccc3)(c3ccccc3)c3ccccc3)O2)c(=O)[nH]c1=O | 0.8 µM | 23 µM |
| Cc1cn([C@H]2C[C@H](OP(=O)(O)OC[C@H]3O[C@@H](n4cnc5c(=O)[nH]c(N)nc54)C[C@@H]3OP(=O)(O)OC[C@H]3O[C@@H](n4cnc5c(=O)[nH]c(N)nc54)C[C@@H]3OP(=O)(O)OC[C@H]3O[C@@H](n4cnc5c(=O)[nH]c(N)nc54)C[C@@H]3OP(=O)(O)OC[C@H]3O[C@@H](n4cnc5c(N)ncnc54)C[C@@H]3OP(=O)(O)OC[C@H]3O[C@@H](n4cnc5c(=O)[nH]c(N)nc54)C[C@@H]3O)[C@@H](COCc3ccc(OCc4ccccc4)cc3)O2)c(=O)[nH]c1=O | 1.9 µM | > 40 µM |
| Cc1cn([C@H]2C[C@H](OP(=O)(O)OC[C@H]3O[C@@H](n4cc(C)c(=O)[nH]c4=O)C[C@@H]3OP(=O)(O)OC[C@H]3O[C@@H](n4cnc5c(O)nc(N)nc54)C[C@@H]3OP(=O)(O)OC[C@H]3O[C@@H](n4cnc5c(O)nc(N)nc54)C[C@@H]3O)[C@@H](COCc3ccc(OCc4ccccc4)c(OCc4ccccc4)c3)O2)c(=O)[nH]c1=O | > 50 µM | 33 µM |

— ChEMBL document CHEMBL1131099, “Biologically active oligodeoxyribonucleotides. 5. 5'-End-substituted d(TGGGAG) possesses anti-human immunodeficiency virus type 1 activity by forming a G-quadruplex structure” (J Med Chem, 1998)
